Data as given in the RNAGym collection of RNA variant scans (doi:10.1126/science.aae0568).
This sample holds only a part of the variants without activity.

B1: tRNA (parent)
chain: GUUCCGUUGGCGUAAUGGUAACGCGUCUCCCUCCUAAGGAGAAGACUGCGGGUUCGAGUCCCGUACGGAACG

Variants of: B1
Assay: yeast fitness relative to wild type (ratio to wild type); higher = fitter; tRNA-Arg(CCU), competitive growth, 37 C, YPD
Outline: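 Variants of the tRNA-Arg(CCU) gene were chemically synthesised with a 3% per-site mutation rate across 69 sites and placed at the native genomic locus in Saccharomyces cerevisiae. Six parallel replicates of the pooled strains were competed in YPD at 37°C for 24 hours, and gene amplicons from the start and end populations were read by 100-nucleotide paired-end sequencing. Darwinian fitness relative to wild type was derived from changes in genotype frequencies. Genotypes required ≥ 100 starting reads, and estimates < 0.5 were set to 0.5.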

Row | Variant | yeast fitness
1 | GUUCCGUUGGCGUAAUGGUAACGCGUCUACCUCCUAAGGAGAAAACUGAGGGUUCGAGACCCGUACGGAACG [C29A G44A C49A U59A] | ≤ 0.5
2 | GUUCCGUUGGCGUAAUGGUAACGCGUCGCGCUCCUAAGGCGUAGACUGCGAGUUCGAGUCCCGUACGGAACG [U28G C30G A40C A42U G51A] | ≤ 0.5
3 | GUUCCGUUGGCGUAAUGGUAACGCGUCUGCCUCCUACGGAGAAGACUGCGGGUUCGAGUCCCGUACGGAACG [C29G A37C] | 0.56
4 | GUUCCGUUGGCGUAAUGGUAACGCGUCUACCUCCUAAGGAGAAGAUUGCGGGUUCGAGUUCCGUACGGAACG [C29A C46U C60U] | ≤ 0.5
5 | GUUCCGUUGGCGUAAUGGUAACGCGUCGCCCUCCUAAGGAGAAGACUGCGGGUUAGAGUCCCGUACGGAACG [U28G C55A] | 0.572
6 | GUUCCGUUGGCGUAAUGGUAACGCGUCUACCUCCUAAGGAGAAGACUGCCGGUUCGAGUCCCGUACGGAACG [C29A G50C] | 0.553
7 | GUUCCGUUGGCGUAAUGGUAACGCGUCGCCCUCCUAACGGGAAGACUGCGGGUUCGAGUCCCGUACGGAACG [U28G G38C A40G] | 0.546
8 | GUUCCGUUGGCGUAAUGGUAACGCGUCUACCUUCUAAGGAGAAGACUGCGGGUUCGAGUCUCGUACGGUACG [C29A C33U C61U A69U] | ≤ 0.5
9 | GUUCCGUUGGCGUAAUGGUAACGCGUCUACCUCCUAAGGAGAAGACUGAGGGUUCGAGUCCCGUACGGAACG [C29A C49A] | 0.506
10 | GUUCCGUUGGCGUAAUGGUAACGCGUCUACCUUCUAAGGAGAAGACUGCGGGUUCGAGUCCCGUACGGAACG [C29A C33U] | ≤ 0.5
11 | GUUCCGUUGGCGUAAUGGUAACGCGUCUACCUGCUAAGGAGAAGACUGCGGGUUCGAGUCCCGUACGGAACG [C29A C33G] | 0.616
12 | GUUCCGUUGGCGUAAUGGUAACGCGUCUACCUCCUAAAGAGAAGACUGCGGGUCCGAGUCCCGUACGGUACG [C29A G38A U54C A69U] | ≤ 0.5
13 | GUUCCGUUGGCGUAAUGGUAACGCGUCGCACUCCUAAGGAGAAGACUGCGUGUUCGAGUCCCGUACGGAACG [U28G C30A G51U] | ≤ 0.5
14 | GUUCCGUUGGCGUAAUGGUAACGCGUCUACCUCCUAGGGAGAAGACUGCGGGUUAGAGUCCCGUACGGAACG [C29A A37G C55A] | ≤ 0.5
15 | GUUCCGUUGGCGUAAUGGUAACGCGUCGCCCUCCUAAGGAGAACACUCCGGGUUCGAGUCCCGUACGGAACG [U28G G44C G48C] | 0.556
16 | GUUCCGUUGGCGUAAUGGUAACGCGUCUGCCUCCUAGGGAGAAGACUGCGGGUUCGUGUCCCGUACGGAACG [C29G A37G A57U] | 0.617
17 | GUUCCGUUGGCGUAAUGGUAACGCGUCGUCCUCCUAAGGAGAAGACUGCCGGUUCGAGUCCCGUACGGAACG [U28G C29U G50C] | ≤ 0.5
18 | GUUCCGUUGGCGUAAUGGUAACGCGUCUACCUGCUAAGGAGAAGACUGCGGGUUCGAGUCUCGUAUGGAACG [C29A C33G C61U C66U] | ≤ 0.5
19 | GUUCCGUUGGCGUAAUGGUAACGCGUCGCCGUCCUAAGAAGAAGACUGCGGGUUCGAGUCCCGUACGGAACG [U28G C31G G39A] | 0.578

Row | Variant | yeast fitness
20 | GUUCCGUUGGCGUAAUGGUAACGCGUCGCCCUCCUAAGGAGAAGACUGCGGGUUCGAGUCCCGCACGGAACG [U28G U64C] | 0.864
21 | GUUCCGUUGGCGUAAUGGUAACGCGUCGCCCUCCUAAGGAGAAGACUGCGGGUUCGAGUCCCGAACGGAACG [U28G U64A] | 0.65
22 | GUUCCGUUGGCGUAAUGGUAACGCGUCUGCCUCCUAAGGUGAAGACUGCCGGUUCGAGUCCCGUACUGGACG [C29G A40U G50C G67U A69G] | ≤ 0.5
23 | GUUCCGUUGGCGUAAUGGUAACGCGUCGCCCUCCUAAGGAGAAGACUGCGGGUUCGAGUCCGGUACGGAACG [U28G C62G] | 0.587
24 | GUUCCGUUGGCGUAAUGGUAACGCGUCUACCUCCUAAGGAGAAGACUGCGGGUUCGUGUGCCGUACGGAACG [C29A A57U C60G] | ≤ 0.5
25 | GUUCCGUUGGCGUAAUGGUAACGCGUCUACCUCCUAAGGAGAAGAUUGCGGGUUAGAGUCCCGUACGGAACG [C29A C46U C55A] | 0.572
26 | GUUCCGUUGGCGUAAUGGUAACGCGUCUACCUCCUAAGGAGAAGAAUGAGGGUUCGAGUCCCGUACGGAACG [C29A C46A C49A] | ≤ 0.5
27 | GUUCCGUUGGCGUAAUGGUAACGCGUCUACUUCCUAAGGAGACCACUGCGGGUUCGAGUCCCGUUCGGAACG [C29A C31U A43C G44C A65U] | ≤ 0.5
28 | GUUCCGUUGGCGUAAUGGUAACGCGUCUACCUCCUAGGGAGAAGACUGCGGGUUCGAGUCCCGAACGGAUCG [C29A A37G U64A A70U] | ≤ 0.5
29 | GUUCCGUUGGCGUAAUGGUAACGCGUCUACCUCCUAGGGAGAAGACUGCGGGUUCGAGUCCCGUACCGAACG [C29A A37G G67C] | 0.62
30 | GUUCCGUUGGCGUAAUGGUAACGCGUCUACCUCCUAAGGAGAAGACUGUGGGUUCGAGUCCCAUACGGAACG [C29A C49U G63A] | ≤ 0.5
31 | GUUCCGUUGGCGUAAUGGUAACGCGUCUGACUCCUAAGGAGAAGACUGCGGGUUCGAGUCCCGUACGGAACG [C29G C30A] | 0.585
32 | GUUCCGUUGGCGUAAUGGUAACGCGUCUACCUCCUAAGAAGAAGACUGCGGGUUCGAGUCCCGUACGGAACG [C29A G39A] | 0.725
33 | GUUCCGUUGGCGUAAUGGUAACGCGUCGCCCUCCUAAGGAGAAGAUUGCGGGUUCGAGUACCGUUCGGUACG [U28G C46U C60A A65U A69U] | ≤ 0.5
34 | GUUCCGUUGGCGUAAUGGUAACGCGUCUACCUCUUAAGGAGAAGACUCCGGGUUCGUGUCCCGUACGGAACG [C29A C34U G48C A57U] | ≤ 0.5
35 | GUUCCGUUGGCGUAAUGGUAACGCGUCUGCCUCCUAUGGAGAAGACUGCGGGUUGGAGUCCCGUACGGAACG [C29G A37U C55G] | 0.549
36 | GUUCCGUUGGCGUAAUGGUAACGCGUCUACUUCCUAAGGAGAUGACUGCGGGUUCGAGUCCCGUACGGAACG [C29A C31U A43U] | 0.506
37 | GUUCCGUUGGCGUAAUGGUAACGCGUCGCCCUCCUAAGGAGAAGACUGCGGGUUCGACUCCCGUACGGAACG [U28G G58C] | 0.771
38 | GUUCCGUUGGCGUAAUGGUAACGCGUCUACCUCCUACGGAGAAGACUGCGGGUUCGAGUCCCGUACGGAACG [C29A A37C] | 0.597
